# Compound activity from PubChem BioAssay.
# rRNA inh HTS = reduced GFP signal of wild-type E. coli, primary screen, bacterial rRNA inhibitor project, GFP/RFP fluorescence, OD600, single point; E. coli WT GFP vs humanized-ribosome RFP mutants, 24 h; stronger effect = lower value; DMSO median 0, no signal -100; GFP signal change (wild-type ribosome), % (test concentration not listed); actives 1.6% (n = 350,000);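 active means significant combined selectivity score with lowered wild-type GFP, culture density cut under 30%, mutant RFP and density less affected; inactive means any of these conditions unmet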
# HIV Env fusion = inhibitors of HIV-1 Env-driven cell-cell fusion, primary screen, HeLa-JRFL effector, CEM21 target cells, luciferase; inhibition, % at 12.3 µM; actives 1.1% (n = 360,000); AID 651610, 2012;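 active means mean replicate inhibition score of at least 50 and every replicate individually at or above 50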;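 further: 0% = plate neutral controls and 100% = maraviroc near 300 nM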
# INS-1E GSIS act = GLuc luminescence reporter in INS-1E cells, primary screen for activators of glucose-dependent secretion of insulin; INS-1E GLuc reporter insulin secretion, 2-3 h; activation, % at 16.6 µM; actives 0.61% (n = 370,000);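 active means lowest replicate activation of at least 40%, so every replicate reaches that level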;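 further: 0% = median of neutral control wells and 100% = median of IBMX positive control wells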
# Cneo AK release = Cryptococcus neoformans cell lysis inducers, primary screen, AK release luminescence, single concentration. lysis activity, % at 15 µM. C. neoformans lysis, adenylate kinase release luminescence, 4 h; normalised: neutral wells 0, clomiphene wells 100. actives 0.2% (n = 360,000);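 active means mean lysis activity across replicates of at least 80%, whatever share of replicates individually reach that level; inactive means mean lysis activity below 80%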
#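 Assay system: Cryptococcus neoformans yeast cells / Dosing: single-point compound dose / Timing: 4 h at 37 °C static, read 1 h later / Measured by: luminescence of released adenylate kinase using an AK detection reagent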
# miR122 inh = miR-122 Renilla sensor signal increase in Huh7, primary screen, miR-122 inhibitor project, cell-based, single point, plate reader; Huh7 miR-122 Renilla luciferase sensor, 48 h; neutral wells = 0, positive control = 100; activation (reporter increase), % at 12.5 µM; actives 0.3% (n = 340,000); AID 602342, 2012;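 active means mean replicate activation score at least 90 and every replicate individually at or above 90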;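 further: higher luciferase means less miR-122 activity so hits act as miR-122 inhibitors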
# F508del corr = F508del CFTR correction, initial screen, CFBE line, single point; CFBE cells, YFP halide quenching; stimulated with forskolin plus potentiator P3; % fluorescence drop versus neutral controls; activity (quench increase), % at 7.58 µM; actives 0.36% (n = 350,000);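 active means mean added fluorescence quench of at least 8% versus neutral control, with both replicates also reaching 8%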;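 further: cells transiently co-express mutant CFTR-F508del with the halide-sensitive YFP; corrector assay measuring rescue of mutant channel to the surface after 24 h compound exposure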
# * = called active by the depositor; / = no result given; [ ] = another dose, or the depositor's remark. Shown are actives, neighbours in structure and some others; about 3.1% of the full set was active somewhere.
SMILES,rRNA inh HTS,HIV Env fusion,INS-1E GSIS act,Cneo AK release,miR122 inh,F508del corr
O=C(N/N=C/c1ccc([N+](=O)[O-])cc1)c1cc(-c2ccc3c(c2)OCO3)n[nH]1,-2,-3,/,/,/,-1
COc1ccc(C2=NOC(C(=O)Nc3cccnc3)C2)cc1OC (centres undefined),3,7,75*,-1,-13,5
O=c1[nH][nH]cc1C=Nc1ccccc1O,/,72*,/,/,-24,/
C[C@H](NC(=O)[C@@H]1[C@@H](CO)[C@@H]2Cn3c(cccc3=O)[C@@H]2N1Cc1ccncc1)c1ccccc1,2,/,9,2,-4[16.7 µM],1
CCNC(=O)C[C@H]1CC[C@H](NC(=O)C2CCC2)[C@H](CO)O1,-3,24[16.7 µM],8,-1,/,2
COc1ccc(NC(=O)N(C)C[C@@H]2OCc3cn(nn3)CCCC(=O)N([C@@H](C)CO)C[C@@H]2C)c(OC)c1,0,/,8,/,3[16.7 µM],-3
C[C@@H]1CCCCO[C@@H](CN(C)C(=O)c2ccccc2)[C@H](C)CN([C@@H](C)CO)C(=O)c2cc(NC(=O)c3ccccc3)ccc2O1,-21*,-3[16.7 µM],0,-1,-7[16.7 µM],0
O=C(c1ccccn1)N1C[C@H]2[C@@H](c3ccccc31)[C@@H](CO)N2C(=O)C1CCCC1,4,/,-5,-5,-30[16.7 µM],1
O=C(OCc1ccccc1)/C(=C/c1cccc(Br)c1)NC(=O)c1ccco1,-29*,-9,8,0,15,2
O=C(CCCC(=O)c1ccccc1)NCc1ccccc1,5,-2,40*,0,-15,-4
O=C(O)c1ccccc1NCCO,22,-7,9,/,/,-3
CN(C)CCCNC(=O)C[C@@H]1CC[C@@H]2[C@H](COc3ccc(NC(=O)c4ccccc4F)cc3C(=O)N2C)O1,1,/,5,0,-27[16.7 µM],1
Cc1[nH]c2ccccc2c1CCNC(=O)c1c(N)no[n+]1[O-],-21*,-2,-5,/,/,1
COC(=O)c1ccccc1NCCO,8,-3,120*,0,18,1
COc1cc(C(F)(F)F)c(C(=O)NCc2cccc(Cl)c2)cn1,-7,6,48*,0,1,0
Cc1cc(C)nc(SCc2nnc(SCC(=O)Nc3ccc(C)c(C)c3)n2Cc2ccco2)n1,/,54*,-20,0,-3,/
CCC(=NC(C)c1ccccc1)c1c(O)n(C)c(=O)n(C)c1=O (centres undefined),/,60*,/,-8,17,/
Cc1ccc(C)c(S(=O)(=O)Nc2ccc(C(=O)NCCc3ccccn3)cc2)c1,-1,-19,-21,/,/,-3
COc1ccccc1-c1ccc2n(c1=O)C[C@@H]1[C@@H](CO)[C@H](C(=O)N(C)C)N[C@H]21,0,/,11,62,/,/
C[C@H]1CCCCO[C@@H](CN(C)C)[C@@H](C)CN([C@@H](C)CO)C(=O)c2cc(NS(=O)(=O)c3cccs3)ccc2O1,-2,15[16.7 µM],4,5,2[16.7 µM],2
CCCCc1cc(=O)oc2cc(C)cc(OCC(=O)N3CCC(C(=O)O)(c4ccccc4)CC3)c12,-13*,/,-12,0,-1,2
C[C@@H]1CN([C@H](C)CO)S(=O)(=O)c2ccc(-c3cncnc3)cc2O[C@@H]1CN(C)C(=O)C1CCCCC1,4,9[16.7 µM],1,-13,/,0
S=C(Nc1ccccc1Cl)NC1CCCCCC1,-53,5,1,59,149*,-1
CC(C)C[C@H]1COc2cccc(N3CCC[C@@H]3CO)c2S(=O)(=O)N1,-20,-22,0,/,/,0
O=C(C[C@@H]1CC[C@@H]2[C@H](COC[C@@H](O)CN2Cc2ccc(Oc3ccccc3)cc2)O1)N1CCCCC1,-37,/,-11,5,-6[16.7 µM],2
SMILES,rRNA inh HTS,HIV Env fusion,INS-1E GSIS act,Cneo AK release,miR122 inh,F508del corr
S=C(Nc1ccccn1)NC1CCCCC1,-23*,4,14,17,3,-2
CCOc1ccc(OCC)c(NC(=O)CSc2nnnn2CC)c1,/,-9,/,/,-1,/
C[C@H]1CN([C@@H](C)CO)C(=O)Cc2cc(NC(=O)Nc3ccc(C(F)(F)F)cc3)ccc2O[C@H]1CN(C)Cc1ccc(C(F)(F)F)cc1,5,-2[16.7 µM],-2,50,0[16.7 µM],-1
COCC#Cc1ccc([C@@H]2[C@H](CO)N3C(=O)CN(C(=O)Nc4cc(F)ccc4F)C[C@@H]23)cc1,-1,/,-9,/,/,/
O=C(O)c1cccc(S(=O)(=O)NCCC(c2ccccc2)c2ccccc2)c1,-27*,35,-11,/,/,2
COc1ccc(S(=O)(=O)N(C)C[C@@H]2Oc3ccc(NC(=O)Cc4cn(C)c5ccccc45)cc3CC(=O)N([C@H](C)CO)C[C@@H]2C)cc1,-1,76*[16.7 µM],13,0,-3[16.7 µM],-1
CCCCOCCCNC(=O)C[C@H]1C[C@@]2(C(=O)OC)C(=C[C@H](C(C)(C)C)O[C@@H]2C)N(Cc2ccc3c(c2)OCO3)C1=O,0,74*,/,/,/,0
COCC#Cc1cnc2c(c1)C(=O)N([C@H](C)CO)C[C@@H](C)[C@@H](CN(C)C(=O)Nc1ccc(OC)cc1)O2,2,-17[16.7 µM],9,97*,11[16.7 µM],1
COc1ccc(CCN(C)C(=O)CCNS(=O)(=O)c2ccccc2C(F)(F)F)cc1OC,-3,/,41*,0,6,-2
COCC#Cc1ccc([C@H]2[C@@H](CO)N3CCCCN(C(=O)CN(C)C)C[C@H]23)cc1,4,/,22,-2,10[16.7 µM],-2
Cc1cc(/C=C2\C(=N)N3N=CSC3=NC2=O)c(C)n1Cc1ccccc1,-33*,-32,11,4,/,-1
S=c1[nH]nc2sc3ccccc3n12,-5,-7,-4,2,4,2
CN(CC(=O)NCCc1ccc(S(N)(=O)=O)cc1)CC(=O)Nc1ccc(Cl)c(C(F)(F)F)c1,-15,93*,-40,3,/,13*
CCCNC(=O)Nc1ccc2c(c1)OC[C@H](C)N(Cc1cncnc1)C[C@@H](C)[C@@H](OC)CN(C)C2=O,-2,/,1,-1,/,2
Oc1ccccc1C(Nc1nccs1)c1ccc2cccnc2c1O (centres undefined),-2,60*,-1,4,33,2
CCS(=O)(=O)NCC[C@@H]1CC[C@@H](NS(=O)(=O)c2cccc(F)c2)[C@@H](CO)O1,-1,-6[16.7 µM],-2,98*,/,0
CCN1C(=O)N[C@H]2C[C@H](C(=O)N3CCCC3)[C@H](C)[C@H](c3ccccc3)C[C@H]21,7,-12,10,/,/,1
O=C(CCNS(=O)(=O)c1ccccc1)N1CCCCCCC1,2,66*,16,/,/,3
Cc1noc(C)c1S(=O)(=O)N(C)C[C@H]1OCCCC[C@H](C)Oc2ccc(NC(=O)Nc3ccccc3)cc2C(=O)N([C@@H](C)CO)C[C@@H]1C,-1,65*[16.7 µM],-14,-3,8[16.7 µM],1
